18 compounds from ChEMBL document CHEMBL2401640, “In search of flavivirus inhibitors: evaluation of different tritylated nucleoside analogues” (Eur J Med Chem, 2013) can be followed below.

Data set [1] is described as follows: Cytotoxicity against mosquito C6/36 cells after 1 week. Particulars: aedes albopictus. It counts as cell-based.
A short description of data set [2]: Selectivity index, ratio of CC50 for african green monkey Vero cells to EC50 for YFV 17D. The gist of the method: (§1)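 Vero-B cells (ATCC CCL-81), grown in MEM with 10% FCS, seeded at 2 x 10⁴ cells/well in 2% FCS medium and left to adhere overnight. Infected with 100 CCID₅₀ of YFV-17D vaccine strain (one passage in Vero-B), then serial compound dilutions added. After one week, fixed with ethanol and stained with methylene blue. EC₅₀ for CPE inhibition and CC₅₀ from uninfected parallel cultures, both read visually.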

The test system of data set [3] is dengue virus type 2. The data set is described as follows: Antiviral activity against DENV serotype 2 NGC infected in mosquito C6/36 cells assessed as inhibition of virus-induced cytopathic effect after 1 week. The class given is functional, organism-based. The conditions noted are these: C6/36, 168 h. A general note: Cytopathic effects are the visible damage that an infection or toxin causes in cultured cells.

Data set [4] in a line: Cytotoxicity against african green monkey Vero cells after 1 week. It counts as cell-based. Particulars: chlorocebus sabaeus. The gist of the method:
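Vero-B cells in MEM with 2% FCS, seeded at 7 x 10³ (DENV assay) or 2 x 10⁴ (YFV assay) cells/well and left to adhere overnight. Serial compound dilutions were added without virus and incubated one week. Cells were ethanol-fixed and stained with 1% methylene blue. CC50, the concentration inhibiting cell growth by 50%, was determined visually.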

Data set [5] can be described thus: Selectivity index, ratio of CC50 for mosquito C6/36 cells to EC50 for DENV serotype 2 NGC.
For data set [6], the system named is Yellow fever virus. The data set is described as follows: Antiviral activity against YFV 17D infected in african green monkey Vero cells assessed as inhibition of virus-induced cytopathic effect after 1 week. The class given is functional, cell-based. The conditions noted are these: 168 h. The gist of the method: as §1

On to `O=c1ccn([C@@H]2O[C@H](COC(c3ccccc3)(c3ccccc3)c3ccccc3)[C@@H](O)[C@H]2O)c(=O)[nH]1`, for which the 50% cytotoxic concentration (CC50) at 168 h in data set [1] was 10 µM; in data set [4] it was 18 µM. The “Ratio CC50/EC50” value was determined as 4.5 in data set [2] and 1.67 in data set [5]. Further, the values for the EC50 in data set [3] and in data set [6] were 6 µM and 4 µM, respectively.

As to `O=c1ccn([C@@H]2O[C@H](COC(c3ccccc3)(c3ccccc3)c3ccccc3)[C@@H](OC(c3ccccc3)(c3ccccc3)c3ccccc3)[C@H]2O)c(=O)[nH]1`, the CC50 at 168 h in data set [1] was greater than 10 µM; in data set [4], greater than 85 µM. Also, the “Ratio CC50/EC50” value in data set [2] is listed as greater than 85; in data set [5], greater than 5. Besides, the EC50 in data set [3] worked out at 1.75 µM; in data set [6], 1 µM.

Take `O=c1ccn([C@@H]2O[C@H](COC(c3ccccc3)(c3ccccc3)c3ccccc3)[C@@H](O)[C@H]2OC(c2ccccc2)(c2ccccc2)c2ccccc2)c(=O)[nH]1`: the CC50 at 168 h in data set [1] and in data set [4] was greater than 100 µM throughout. For the same compound, the “Ratio CC50/EC50” value in data set [2] is listed as greater than 80; in data set [5], greater than 3. Further, the figures for the EC50 in data set [3] and in data set [6] were 30 µM and 1.2 µM, respectively.

`O=c1ccn([C@@H]2O[C@H](CO)[C@@H](O)[C@H]2OC(c2ccccc2)(c2ccccc2)c2ccccc2)c(=O)[nH]1`: the CC50 at 168 h in data set [1] is 40 µM; in data set [4], 35 µM. For the same compound, in data set [2], the “Ratio CC50/EC50” value is given as 1.4. Moreover, the EC50 in data set [6] was determined as 25 µM.

`O=c1ccn([C@@H]2O[C@H](CO)[C@@H](OC(c3ccccc3)(c3ccccc3)c3ccccc3)[C@H]2O)c(=O)[nH]1`: the cytotoxic concentration (CC50) at 168 h in data set [1] and in data set [4] was 18 µM throughout. Besides, the “Ratio CC50/EC50” value in data set [2] stood at 1.8. For the same compound, the EC50 in data set [6] is 10 µM.

As for `O=c1ccn([C@H]2C[C@H](OC(c3ccccc3)(c3ccccc3)c3ccccc3)[C@@H](COC(c3ccccc3)(c3ccccc3)c3ccccc3)O2)c(=O)[nH]1`, the CC50 at 168 h in data set [1] and in data set [4] was greater than 65 µM throughout. Besides, the “Ratio CC50/EC50” value is greater than 70 in data set [2] and greater than 17 in data set [5]. Besides, the values for the EC50 in data set [3] and in data set [6] were 3.7 µM and 0.9 µM, respectively.

With `O=c1ccn([C@H]2C[C@H](OC(c3ccccc3)(c3ccccc3)c3ccccc3)[C@@H](CO)O2)c(=O)[nH]1`, the CC50 at 168 h was 5 µM in data set [1] and 4 µM in data set [4]. Moreover, in data set [2], the “Ratio CC50/EC50” value was determined as 2.7. The EC50 in data set [6] was 1.5 µM.

As to `Cc1cn([C@H]2C[C@H](OC(c3ccccc3)(c3ccccc3)c3ccccc3)[C@@H](COC(c3ccccc3)(c3ccccc3)c3ccccc3)O2)c(=O)[nH]c1=O`, the CC50 at 168 h in data set [1] was found to be 35 µM; in data set [4], 70 µM. In addition, in data set [2], the “Ratio CC50/EC50” value came to 7. In addition, the EC50 in data set [6] is 10 µM.

As to `Cc1cn([C@H]2C[C@H](O)[C@@H](COC(c3ccccc3)(c3ccccc3)c3ccccc3)O2)c(=O)[nH]c1=O`, the CC50 at 168 h in data set [1] was 4 µM; in data set [4], 8 µM.

For `Cc1cn([C@H]2C[C@H](OC(c3ccccc3)(c3ccccc3)c3ccccc3)[C@@H](CO)O2)c(=O)[nH]c1=O`, the CC50 at 168 h in data set [1] is 10 µM; in data set [4], 18 µM. The “Ratio CC50/EC50” value in data set [2] is reported as 1.8. For the same compound, in data set [6], the EC50 stood at 10 µM.

With `O=c1[nH]c(=O)n([C@@H]2O[C@H](COC(c3ccccc3)(c3ccccc3)c3ccccc3)[C@@H](O)[C@H]2O)cc1Cl`, the CC50 at 168 h in data set [1] and in data set [4] was 5 µM throughout. Besides, the “Ratio CC50/EC50” value in data set [2] turned out to be 2.5. In data set [6], the 50% effective concentration (EC50) turned out to be 2 µM.

Regarding `O=c1[nH]c(=O)n([C@@H]2O[C@H](COC(c3ccccc3)(c3ccccc3)c3ccccc3)[C@@H](OC(c3ccccc3)(c3ccccc3)c3ccccc3)[C@H]2O)cc1Cl`, the figures for the CC50 at 168 h in data set [1] and in data set [4] were 1 µM and 2 µM, respectively. In data set [2], the “Ratio CC50/EC50” value is listed as 2.9. The half-maximal effective concentration (EC50) in data set [6] was determined as 0.7 µM.

Turning to `O=c1[nH]c(=O)n([C@@H]2O[C@H](COC(c3ccccc3)(c3ccccc3)c3ccccc3)[C@@H](O)[C@H]2OC(c2ccccc2)(c2ccccc2)c2ccccc2)cc1Cl`, the cytotoxic concentration (CC50) at 168 h in data set [1] is 30 µM; in data set [4] it was greater than 70 µM. The “Ratio CC50/EC50” value is given as greater than 90 in data set [2] and 1.75 in data set [5]. Moreover, the values for the concentration for a half-maximal effect (EC50) in data set [3] and in data set [6] were 17 µM and 0.75 µM, respectively.

As to `O=c1[nH]c(=O)n([C@@H]2O[C@H](CO)[C@@H](O)[C@H]2OC(c2ccccc2)(c2ccccc2)c2ccccc2)cc1Cl`, the CC50 at 168 h in data set [1] and in data set [4] was 30 µM in each case. For the same compound, the “Ratio CC50/EC50” value in data set [2] was 2. Further, the EC50 in data set [6] amounted to 15 µM.

On to `O=c1[nH]cnc2c1ncn2[C@@H]1O[C@H](COC(c2ccccc2)(c2ccccc2)c2ccccc2)[C@@H](OC(c2ccccc2)(c2ccccc2)c2ccccc2)[C@H]1O`, for which the CC50 at 168 h in data set [1] and in data set [4] was 10 µM each time. Further, the “Ratio CC50/EC50” value in data set [2] is given as greater than 40; in data set [5], 6.6. For the same compound, the EC50 in data set [3] is 1.5 µM; in data set [6], less than 0.4 µM.

`O=c1[nH]cnc2c1ncn2[C@@H]1O[C@H](COC(c2ccccc2)(c2ccccc2)c2ccccc2)[C@@H](O)[C@H]1OC(c1ccccc1)(c1ccccc1)c1ccccc1`: the CC50 at 168 h in data set [1] stood at 6 µM; in data set [4] it was 10 µM.

`Oc1ncnc2c1ncn2[C@@H]1O[C@H](COC(c2ccccc2)(c2ccccc2)c2ccccc2)[C@@H](O)[C@H]1O`: the CC50 at 168 h in data set [1] and in data set [4] was 30 µM in each case.

As to `O=c1ccn([C@H]2C[C@H](O)[C@@H](COC(c3ccccc3)(c3ccccc3)c3ccccc3)O2)c(=O)[nH]1`, the CC50 at 168 h turned out to be 8 µM in data set [1] and 5 µM in data set [4]. The “Ratio CC50/EC50” value in data set [2] is given as 1.7. For the same compound, in data set [6], the EC50 is 3 µM.

Broadly, the CC50 is the concentration that lowers cell viability or growth by half. A word on the EC50: it is the midpoint of the concentration-response curve.
